Measurements pooled from the literature.

Cc1ccc(NC(=O)c2ccc(CN3CCN(C)CC3)cc2)cc1Nc1nccc(-c2cccnc2)n1 — inhibition (HeLa; cell growth or viability; MTT; 20 µM; 48 h): 21%
CC[C@@H](C)[C@H](N)C(=O)N1Cc2ccccc2C1 — IC50 (NB-4; cell growth or viability; ATP luminescence; 48 h): 1.5 µM
C=CC(=O)N1CCC[C@@H](n2nc(-c3ccc(Oc4ccccc4)cc3)c3c(N)ncnc32)C1 — GI50 (NB-4; cell growth or viability; ATP luminescence; 72 h): 7.5 µM
CCCCCCCCCCCCNC(=S)NCCCC[C@H](NC(=O)OCc1ccccc1)C(=O)N[C@@H](C)C(=O)N[C@@H](CCCNC(=N)N)C(N)=O — EC50 (HeLa; cell growth or viability; MTT; 72 h): 41.4 to 53.1 µM
COc1cc(C(=O)Nc2cc(OC)c3ccccc3n2)nc(C(=O)Nc2cc(OC)c3ccccc3n2)c1 — IC50 (U2OS; cell growth or viability; ATP luminescence; 72 h): > 40 µM
COc1ccc(-c2ccc(-c3ccc(C(=N)N)nc3)s2)cc1 — GI50 (Hs-578T; cell growth or viability; SRB): 1.82 µM
Cn1nnc2c(C(N)=O)ncn2c1=O — EC50 (BGC-823; cell growth or viability): > 1000 µM
CCOCCOCCOCCNC(=S)NCCCC[C@H](NS(C)(=O)=O)C(=O)N[C@@H](C)C(=O)N[C@@H](CCCNC(=N)N)C(N)=O — EC50 (HeLa; cell growth or viability; MTT; 72 h): > 100 µM
COc1cc(-c2ccc(-c3ccc(C(=N)N)nc3)s2)cc(OC)c1OC — GI50 (SK-MEL-2; cell growth or viability; SRB): 2.09 µM
COc1cc(F)ccc1-c1cc(Nc2cc(CS(C)(=N)=O)ccn2)ncc1F (stereo not shown) — GI50 (HeLa; cell growth or viability; 24 h): 0.045 µM
N[C@@H]1CCCN(c2c(/C=C3\SC(=O)NC3=O)cccc2-c2ccccc2)C1 — GI50 (KMS-11; cell growth or viability; thymidine uptake): 4.67 µM
O=C(Nc1cc(OCCN2CCCC2)c2ccccc2n1)c1cc(OCc2ccc(F)cc2)cc(C(=O)Nc2cc(OCCN3CCCC3)c3ccccc3n2)n1 — IC50 (U2OS; cell growth or viability; ATP luminescence; 72 h): 5.8 µM
COc1ccc(-c2ccc(-c3ccc(C(=N)N)nc3)s2)cc1Cl — GI50 (UACC-62; cell growth or viability; SRB): 1.76 µM
CCCCCCCCCCCCNC(=S)NCCCC[C@H](NS(C)(=O)=O)C(=O)N[C@@H](C)C(=O)N[C@@H](CCCNC(=N)N)C(N)=O — EC50 (HeLa; cell growth or viability; MTT; 72 h): 28.9 to 39.1 µM
COc1cc(Nc2nccc(-c3cnn4nc(OC)ccc34)n2)cc(C(F)(F)F)c1 — IC50 (U2OS; cell growth or viability; ATP luminescence): 0.39 µM
COc1cc(OC)c(C(=O)/C=C/c2ccc(Br)cn2)c(OC)c1 — inhibition (HeLa; colony formation; 4 µM; 7 days): ~100%
